From ChEMBL document CHEMBL5380787, “Optimized M24B Aminopeptidase Inhibitors for CARD8 Inflammasome Activation” (J Med Chem, 2023)
The source made the active and inactive calls. The calls are words filed in the database; no cut-off is given here.

Experiments:
OCI-AML2 = assay: Induction of cell death in human OCI-AML2 cells assessed as increase in PI uptake at 6.25 uM incubated for 6 hrs by PI staining based fluorescence analysis; type: functional
Summary of the method: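 PI flux assay. 2 × 10^4 MV4;11 (WT, CARD8−/− or CASP1−/−) or OCI-AML2 cells in RPMI were given compound at 6.25 μM plus PI at 10 μM final. Fluorescence (Ex/Em 535/617 nm) was read every 5 min at 37 °C for 6 h, baseline-corrected to DMSO and normalized to the maximum response. n = 3.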

[1] = Stability in human MV4-11 cells assessed as retention time of parent compound incubated for 24 hrs by LC/MS analysis; type: ADME, cell-based; settings: mv4-11, 24 h
Summary of the method: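 Compound was held in MV4;11 conditioned medium for 24 h at 37 °C, then LC/MS was run, recording the retention times of the parent ester and its free acid.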

[2] = Drug metabolism of the compound in human MV4-11 cells assessed as de-esterified metabolite formation by LC-MS analysis; type: ADME, cell-based
MV4-11 [3] = assay: Cytotoxicity against human MV4-11 cells assessed as reduction in cell viability at 0.015 to 100 uM incubated for 24 hrs by celltiter-glo assay; type: functional; settings: dose 0.015-100 µM
Summary of the method: (§1)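 MV4;11 cells (WT or CASP1−/−), grown in RPMI 1640 with 10% FBS at 37 °C, 5% CO2, plated 2000 cells/well, dosed by pintool across 100 μM to 15.2 nM in three-fold steps for 24 h. Viability by CellTiter-Glo luminescence after 2 min shaking and 10 min at 25 °C. IC50 as mean ± SEM of three biological replicates.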

MV4-11 [4] = assay: Cytotoxicity against CASP1 knockout human MV4-11 cells assessed as reduction in cell viability at 0.015 to 100 uM incubated for 24 hrs by celltiter-glo assay; type: functional; settings: dose 0.015-100 µM; summary of the method: as §1
[5] = Drug metabolism in human MV4-11 cell culture supernatant assessed as (S)-1-((2S,3R)-3-amino-2-hydroxy-5-methylhexanoyl)pyrrolidine-2-carboxylic acid formation measured within 30 mins by LC-MS analysis; type: ADME, cell-based; settings: mv4-11, 0.5 h
[6] = Stability of the compound in human MV4-11 cells assessed as de-esterification by measuring parent compound remaining measured after 24 hrs by LC-MS analysis; type: ADME, cell-based; settings: read-out: Stability
Summary of the method: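 Compound was incubated in conditioned medium from MV4;11 cells for 24 h at 37 °C, and LC/MS then measured intact ester remaining and the de-esterified free acid. n = 3, mean ± SEM.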

| Retention_time [1] [min] | Drug metabolism [2] | Drug metabolism [5] | remaining at 24 h [6] [%] | Compound | Activity (OCI-AML2) | Activity (MV4-11 [3]) [%] | Activity (MV4-11 [4]) [%] |
| --- | --- | --- | --- | --- | --- | --- | --- |
| 2.82 | Metabolite_Detected |  |  | COC(=O)[C@H](CC(C)C)NC(=O)[C@@H]1CCCN1C(=O)[C@@H](O)[C@H](N)CC(C)C | Active |  |  |
|  |  | Metabolite_Detected | 50 | COC(=O)[C@@H]1CCCN1C(=O)[C@@H](O)[C@H](N)CC(C)C |  | 28 | 95 |
